Measured values taken from ChEMBL document CHEMBL1133719, “Synthesis and preliminary biological evaluations of CC-1065 analogues: effects of different linkers and terminal amides on biological activity” (J Med Chem, 2000).
Values joined by “and” are separate entries in the source; they are usually repeats but may differ in a detail not shown here. Equal entries are not always repeated.

What was measured:
HT-29 = experiment: Cytotoxicity against NCI tumor panel, HT-29 colon cancer cell line; type: functional, cell-based; details: Homo sapiens
Summary of the method: (§1)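 Performed by NCI with the sulforhodamine B (SRB) method on its human tumour cell panel, using a 48-h drug incubation.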

HOP-92 = experiment: Cytotoxicity against NCI tumor panel, HOP-92 non small-cell lung cancer cell line; type: functional, cell-based; details: Homo sapiens
Summary of the method: (§2)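 NCI cell-line panel screen run by the National Cancer Institute; sulforhodamine B (SRB) readout after 48-h drug incubation.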

OVCAR-3 = experiment: Cytotoxicity against NCI tumor panel, OVCAR-3 ovarian cancer cell line; type: functional, cell-based; details: Homo sapiens; summary of the method: as §1
Mus musculus [1] = experiment: Antitumor activity was tested in mice and percent increase of life span at a dose of 100 ug/kg was reported; type: functional
Summary of the method: (§3)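 B16BL6 cells were cultured as monolayers, and 10⁶ cells were injected ip on day 0 into female BDF1 mice (4-6 weeks, 8 per group). Drug in dimethylacetamide was diluted in DMA/Cremophor/water (1:5:44) and 0.1 mL given ip on days 1, 5 and 9. %ILS came from median survival of dying animals; 90-day survivors were counted; mean weight change covered days 1-10.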

A549 = experiment: Cytotoxicity against NCI tumor panel, A-549/ATCC non small-cell lung cancer cell line; type: functional, cell-based; details: Homo sapiens; summary of the method: as §2
NCI-H522 = experiment: Cytotoxicity against NCI tumor panel, NCI-H522 non small-cell lung cancer cell line; type: functional, cell-based; details: Homo sapiens; summary of the method: as §1
Mus musculus [2] = species: Mus musculus; experiment: Mean body weight change between 1-10 days; type: functional
Summary of the method: (§4)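 Female BDF1 mice (4-6 weeks old, 8 per group) were inoculated ip with 10⁶ B16BL6 melanoma cells on day 0. Drugs in dimethylacetamide were diluted in DMA:Cremophor:water (1:5:44) and given ip at 0.1 mL on days 1, 5 and 9 (doses per kg). Read-outs were %ILS = (T/C − 1) × 100 on median survival of dying animals only, mean body weight change from day 1 to day 10 (g/mouse), and 90-day survivors.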

LOX IMVI = experiment: Cytotoxicity against NCI tumor panel, […] melanoma cancer cell line; type: functional, cell-based; details: Homo sapiens; summary of the method: as §1
HCT-15 = experiment: Cytotoxicity against NCI tumor panel, HCT-15 colon cancer cell line; type: functional, cell-based; details: Homo sapiens; summary of the method: as §2
Mus musculus [3] = experiment: Antitumor activity in BDF1 male mice bearing L1210 Leukemia at a dose of 70 ug/kg; type: functional
Summary of the method: (§5)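 Male BDF1 mice, 4-6 weeks old, 6 per group, were given 10⁵ L1210 cells ip on day 0. Drug in DMF was diluted in 30% DMSO/0.5% glucose and given ip on days 1, 5 and 9. %ILS = (T/C − 1) × 100 on median survival of dying animals only; 30-day survivors noted separately. Group weight change was taken from day 0 to the lowest-weight day.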

HCT-116 = experiment: Cytotoxicity against NCI tumor panel, HCT116 colon cancer cell line; type: functional, cell-based; details: Homo sapiens; summary of the method: as §2
DU-145 = experiment: Cytotoxicity against NCI tumor panel, DU145 prostate cancer cell line; type: functional, cell-based; details: Homo sapiens; summary of the method: as §2
SNB-75 = experiment: Cytotoxicity against NCI tumor panel, SNB-75 CNS cancer cell line; type: functional, cell-based; details: Homo sapiens; summary of the method: as §1
Mus musculus [4] = species: Mus musculus; experiment: Mice bearing B16BL6 leukemia at a dose 100; type: functional; details: in the assay text read “melanoma” for “leukemia”; summary of the method: as §4
IGROV-1 = experiment: Cytotoxicity against NCI tumor panel, IGROV1 ovarian cancer cell line; type: functional, cell-based; details: Homo sapiens; summary of the method: as §1
M14 = experiment: Cytotoxicity against NCI tumor panel, M14 melanoma cancer cell line; type: functional, cell-based; details: Homo sapiens; summary of the method: as §1
UACC-62 = experiment: Cytotoxicity against NCI tumor panel, UACC-62 melanoma cancer cell line; type: functional, cell-based; details: Homo sapiens; summary of the method: as §1
SNB-19 = experiment: Cytotoxicity against NCI tumor panel, SNB-19 CNS cancer cell line; type: functional, cell-based; details: Homo sapiens; summary of the method: as §1
Mus musculus [5] = species: Mus musculus; experiment: Hematological effects in female CDF1 mice at the dose of 50 ug, in platelet cells; type: functional
Summary of the method: (§6)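 Non-tumor-bearing female CDF1 mice, 10 per group. Drugs were dissolved in DMSO, diluted in 30% DMSO/0.5% glucose, and given as a single ip dose on day 1 (doses per kg). Blood was sampled on day 27 for WBC, platelet, RBC and MCHC counts. Values are medians of 10 mice.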

SK-MEL-28 = experiment: Cytotoxicity against NCI tumor panel, SK-MEL28 melanoma cancer cell line; type: functional, cell-based; details: Homo sapiens; summary of the method: as §1
NCI-H23 = experiment: Cytotoxicity against NCI tumor panel, NCI-H 23 non small-cell lung cancer cell line; type: functional, cell-based; details: Homo sapiens; summary of the method: as §1
Hs-578T = experiment: Cytotoxicity against NCI tumor panel, HS 578T breast cancer cell line; type: functional, cell-based; details: Homo sapiens; summary of the method: as §1
KM12 = experiment: Cytotoxicity against NCI tumor panel, KM12 colon cancer cell line; type: functional, cell-based; details: Homo sapiens; summary of the method: as §1
786-0 = experiment: Cytotoxicity against NCI tumor panel, 786-0 renal cancer cell line; type: functional, cell-based; details: Homo sapiens; summary of the method: as §2
NCI-H460 = experiment: Cytotoxicity against NCI tumor panel, NCI-H460 non small-cell lung cancer cell line; type: functional, cell-based; details: Homo sapiens; summary of the method: as §1
K562 = experiment: Cytotoxicity against NCI tumor panel, K-562 leukemia cell line; type: functional, cell-based; details: Homo sapiens; summary of the method: as §1
U-251 = experiment: Cytotoxicity against NCI tumor panel, U251 CNS cancer cell line; type: functional, cell-based; details: Homo sapiens; summary of the method: as §1
SF-268 = experiment: Cytotoxicity against NCI tumor panel, SF-268 CNS cancer cell line; type: functional, cell-based; details: Homo sapiens; summary of the method: as §1
[6] = Minimal drug concentration necessary to inhibit incorporation of [3H]thymidine in U937 Leukemia cells; type: functional, cell-based, Homo sapiens
A498 = experiment: Cytotoxicity against NCI tumor panel, A-498 renal cancer cell line; type: functional, cell-based; details: Homo sapiens; summary of the method: as §2
RPMI-8226 = experiment: Cytotoxicity against NCI tumor panel, RPMI-8226 leukemia cell line; type: functional, cell-based; details: Homo sapiens; summary of the method: as §1
SW-620 = experiment: Cytotoxicity against NCI tumor panel, SW_620 colon cancer cell line; type: functional, cell-based; details: Homo sapiens; summary of the method: as §1
Mus musculus [7] = species: Mus musculus; experiment: Mean body weight change
Mus musculus [8] = experiment: Antitumor activity in mice bearing B16BL6 melanoma at a dose of 50 ug/kg; survivors for 90 days was reported; type: functional; summary of the method: as §3
MOLT-4 = experiment: Cytotoxicity against NCI tumor panel, MOLT-4 leukemia cell line; type: functional, cell-based; details: Homo sapiens; summary of the method: as §1
T47D = experiment: cytotoxicity against NCI tumor panel, T-47D breast cancer cell line; type: functional, cell-based; details: Homo sapiens; summary of the method: as §1
PC-3 = experiment: Cytotoxicity against NCI tumor panel, PC-3 prostate cancer cell line; type: functional, cell-based; details: Homo sapiens; summary of the method: as §1
Mus musculus [9] = experiment: Antitumor activity in BDF1 male mice bearing L1210 Leukemia at a dose of 25 ug/kg; survivors for 30 days was reported; type: functional; summary of the method: as §5
CAKI-1 = experiment: Cytotoxicity against NCI tumor panel, CAKI-1 renal cancer cell line; type: functional, cell-based; details: Homo sapiens; summary of the method: as §2
MCF7 = experiment: Cytotoxicity against NCI tumor panel, MCF-7 breast cancer cell line; type: functional, cell-based; details: Homo sapiens; summary of the method: as §1
Mus musculus [10] = experiment: Antitumor activity in BDF1 male mice bearing L1210 Leukemia at a dose of 42 ug/kg; survivors for 30 days was reported; type: functional; summary of the method: as §5
Mus musculus [11] = experiment: Antitumor activity was tested in mice and percent increase of life span at a dose of 50 ug/kg was reported; type: functional; summary of the method: as §3
Mus musculus [12] = experiment: Haematological effects in mice dose administered intraperitoneally; type: functional; summary of the method: as §6
COLO 205 = experiment: Cytotoxicity against NCI tumor panel, COLO 205 colon cancer cell line; type: functional, cell-based; details: Homo sapiens; summary of the method: as §2
SK-MEL-5 = experiment: Cytotoxicity against NCI tumor panel, SKMEL-5 melanoma cancer cell line; type: functional, cell-based; details: Homo sapiens; summary of the method: as §1
SK-OV-3 = experiment: cytotoxicity against NCI tumor panel, SK-OV-3 ovarian cancer cell line; type: functional, cell-based; details: Homo sapiens; summary of the method: as §1
ACHN = experiment: Cytotoxicity against NCI tumor panel, ACHN renal cancer cell line; type: functional, cell-based; details: Homo sapiens; summary of the method: as §2
HOP-62 = experiment: Cytotoxicity against NCI tumor panel, HOP-62 non small-cell lung cancer cell line; type: functional, cell-based; details: Homo sapiens; summary of the method: as §2
BT-549 = experiment: Cytotoxicity against NCI tumor panel, BT-549 breast cancer cell line; type: functional, cell-based; details: Homo sapiens; summary of the method: as §2

## CC(=O)Nc1ccc2[nH]c(C(=O)Nc3ccc4[nH]c(C(=O)N5CC(CCl)c6c5cc(O)c5ccccc65)cc4c3)cc2c1 (centres undefined)
HT-29
  IC50: 1.34 nM
HOP-92
  IC50: 2.11 nM
OVCAR-3
  IC50: 3.51 nM
Mus musculus [1]
  ILS at 0.1 mg/kg: 91%
A549
  IC50: 1.49 nM
NCI-H522
  IC50: 0.238 nM
Mus musculus [2]
  Weight: 1.1 g and 0.3 g and 0.9 g
LOX IMVI
  IC50: 0.577 nM
HCT-15
  IC50: > 10 nM
Mus musculus [3]
  No. of survivors: 1
HCT-116
  IC50: 0.495 nM
DU-145
  IC50: 0.982 nM
SNB-75
  IC50: 0.513 nM
Mus musculus [4]
  Dose: 0.1 mg/kg
IGROV-1
  IC50: 1.01 nM
M14
  IC50: 1.48 nM
UACC-62
  IC50: 0.419 nM
SNB-19
  IC50: 2.59 nM
Mus musculus [5]
  Platelet: 1.1 10e6 ul-1
SK-MEL-28
  IC50: 2.21 nM
NCI-H23
  IC50: 1.36 nM
Hs-578T
  IC50: 1.63 nM
KM12
  IC50: 1.78 nM
786-0
  IC50: 1.66 nM
NCI-H460
  IC50: 1.48 nM
K562
  IC50: 3.76 nM
U-251
  IC50: 0.719 nM
SF-268
  IC50: 0.212 nM
[6]
  IC50: 0.4 nM
A498
  IC50: 3.95 nM
RPMI-8226
  IC50: 8.98 nM
SW-620
  IC50: 2.36 nM
Mus musculus [7]
  Weight: 16%
Mus musculus [8]
  No. of survivors: 0
MOLT-4
  IC50: 0.375 nM
T47D
  IC50: 1.68 nM
PC-3
  IC50: 2.03 nM
Mus musculus [9]
  No. of survivors: 0
CAKI-1
  IC50: 4.27 nM
MCF7
  IC50: 0.476 nM
Mus musculus [10]
  No. of survivors: 0
Mus musculus [11]
  ILS at 0.05 mg/kg: 59%
Mus musculus [12]
  Dose: 0.05 mg/kg
COLO 205
  IC50: 2.99 nM
SK-MEL-5
  IC50: 1.11 nM
SK-OV-3
  IC50: 4.33 nM
ACHN
  IC50: 1.28 nM
HOP-62
  IC50: 1.25 nM
BT-549
  IC50: 3.29 nM
